This is a sample that favours compounds with a hit; in the whole collection about 1.6% have one here.
Tn7 DDE FP: DD(E)-Tn7 binding inhibition, primary FP screen; P02675; FP displacement of FITC-Tn7 peptide from fibrin DD(E); 0% = median of compound wells per plate; inhibition, % at 8.3 µM; 0.13% of 370,000 active;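 active = inhibition above the mean of compounds falling within the control limits plus 3 SD of them, cut at about 14% in these data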;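 note: 0% = plate median of compound wells and 100% = 10 µM Aha-Tn7 peptide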
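Assay system: Fibrin-DD(E) protein isolated from polymerized human fibrin clots; read-out basis: percent inhibition; medium: Tris/NaCl/CaCl2 buffer, pH 7.8; signal: FP measurement; incubation: 10 min plus 3 h, room temperature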
ADAM17 inh: ADAM17 inhibition, QFRET primary screen | recombinant ADAM17, EDANS/DABCYL FRET peptide cleavage | inhibition, % at 6.95 µM | 0.83% of 370,000 active | AID 720648;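 active = inhibition above the mean of compounds lying between control limits plus 3 SD, set per campaign, cut at about 8.5% in these data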;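 note: 0% = DMSO-only wells as the low control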
DDE Tn6 FP inh: disrupts Tn6 cyclic peptide binding to fibrin D-Dimer-E complex; P02675; 0.21% of 370,000 active; inhibition, % at 8.3 µM; Fibrin DD(E) TRITC-Tn6 fluorescence polarization displacement; AID 720509;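 active = inhibition above a per-campaign cutoff: mean of compounds within control limits plus 3 SD, cut at about 15% in these data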;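 note: 0% = median of all compound wells on the plate and 100% = blocking peptide control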
ADAM10 inh: inhibits human ADAM10 | recombinant ADAM10, EDANS/DABCYL FRET peptide cleavage, 3 h | inhibition, % at 7 µM | 0.62% of 370,000 active;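 active = inhibition above a per-campaign cutoff equal to the mean of compounds falling between control-based bounds plus 3 SD, cut at about 20% in these data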;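 note: 0% = DMSO wells while the 100% control is not disclosed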
Target sequence (O14672 214-748 limits assumed): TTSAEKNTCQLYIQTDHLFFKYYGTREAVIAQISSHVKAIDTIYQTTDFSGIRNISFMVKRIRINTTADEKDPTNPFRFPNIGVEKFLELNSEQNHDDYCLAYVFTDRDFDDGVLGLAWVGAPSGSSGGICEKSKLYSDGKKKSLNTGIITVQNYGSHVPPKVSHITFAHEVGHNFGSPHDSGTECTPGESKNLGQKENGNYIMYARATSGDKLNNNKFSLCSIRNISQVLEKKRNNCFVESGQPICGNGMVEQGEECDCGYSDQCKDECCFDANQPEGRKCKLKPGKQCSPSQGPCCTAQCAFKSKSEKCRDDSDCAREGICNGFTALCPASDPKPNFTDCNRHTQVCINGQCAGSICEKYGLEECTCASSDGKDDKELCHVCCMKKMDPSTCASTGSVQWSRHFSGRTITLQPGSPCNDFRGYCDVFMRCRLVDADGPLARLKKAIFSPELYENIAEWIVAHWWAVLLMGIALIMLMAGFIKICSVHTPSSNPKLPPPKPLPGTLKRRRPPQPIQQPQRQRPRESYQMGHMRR
MT1-MMP act inh: blocks activation of human MT1-MMP; P50281; HT1080 RFP-PRO-GFP cells, GFP/RFP ratio fluorescence, overnight; percent of plate control window, DMSO zero; GFP/RFP ratio change, % at 20 µM; 0.061% of 360,000 active; AID 651647;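 active = GFP/RFP ratio change of at least 30% with cell ATP level not reduced by more than half and red fluorescence within 50% of control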
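Compound: 20 µM single dose, 1% DMSO / System: HT1080 RFP-PRO-GFP cells / Controls: DMSO and RFP-L50D-GFP cell wells / Read-out basis: GFP/RFP fluorescence ratio / Schedule: overnight compound exposure at 37 °C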
Tn6 DDE ctr: counter-screen for inhibitors of Tn6 peptide binding to fibrin DD(E); 2% of 680 active; inhibition, % at 8.3 µM; shares compounds with DDE Tn6 FP inh; TRITC-Tn6 fluorescence polarization displacement; 0% = median of compound wells, not DMSO; AID 720621;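 active = inhibition above the mean of test compounds lying between the control limits plus 3 SD of those, cut at about 14% in these data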;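 note: 0% = median of compound wells and 100% = wells with Aha-Tn7 blocking peptide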
Tn6 DDE conf: confirmation of inhibitors of Tn6 binding to human fibrin DD(E); shares compounds with DDE Tn6 FP inh; FP displacement of TRITC-Tn6 peptide from DD(E); 0% = per-plate median of test wells; inhibition, % at 8.3 µM; 10% of 680 active; AID 720631;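 active = inhibition above the mean of compounds lying within the control limits plus 3 SD, cut at about 16% in these data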;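 note: 100% = high control wells holding a competing inhibitor peptide at 10 µM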
* = called active by the depositor.

How did Cc1ccccc1C1=CC(=O)CC(C)(C)C1=O do in these assays?
Tn7 DDE FP: -3.6; ADAM17 inh: -2.8; DDE Tn6 FP inh: -2.5; ADAM10 inh: -6.5

Results for O=C(O)CN(c1cccc(C(F)(F)F)c1)S(=O)(=O)c1ccccc1 ?
Tn7 DDE FP: 4.1; ADAM17 inh: -0.9; DDE Tn6 FP inh: -4.0; ADAM10 inh: 0.7; MT1-MMP act inh: -4.5

What do the screens show for `CCN(CC)S(=O)(=O)c1ccc(C(=O)NCc2ccc3c(c2)cc(C)n3C)cc1`?
Tn7 DDE FP: 3.7; ADAM17 inh: -3.2; DDE Tn6 FP inh: 80.2*; ADAM10 inh: 6.7; MT1-MMP act inh: 34.8; Tn6 DDE ctr: 6.7; Tn6 DDE conf: -4.0

What do the screens show for `CCN(CC)c1ccc(/C=C/c2cc(-c3ccccc3)c3ccccc3n2)cc1`?
Tn7 DDE FP: 0.4; ADAM17 inh: -5.4; DDE Tn6 FP inh: 17.2*; ADAM10 inh: -16.9; MT1-MMP act inh: -69.3; Tn6 DDE ctr: -11.3; Tn6 DDE conf: -8.2

How did COc1ccc(/C=C/S(=O)(=O)NCc2ccccc2)c(CNC(=O)OC(C)(C)C)c1 do in these assays?
Tn7 DDE FP: -5.9; ADAM17 inh: 3.9; DDE Tn6 FP inh: -0.9; ADAM10 inh: 6.7

How did O=C(C1CCCN1S(=O)(=O)c1ccc(Cl)s1)N1CCc2ccccc2C1 (configuration not stated) do in these assays?
Tn7 DDE FP: 1.5; ADAM17 inh: -1.5; DDE Tn6 FP inh: -2.5; ADAM10 inh: -7.1

How did CC12CCC(C(=O)NCc3ccccc3)(OC1=O)C2(C)C (configuration not stated) do in these assays?
Tn7 DDE FP: 5.4; ADAM17 inh: -3.5; DDE Tn6 FP inh: -4.7; ADAM10 inh: 2.6; MT1-MMP act inh: -3.5

Results for CC1C(=NO)C(C)C(c2ccccc2)NC1c1ccccc1 (configuration not stated) ?
Tn7 DDE FP: 10.7; ADAM17 inh: -3.2; DDE Tn6 FP inh: 0.1; ADAM10 inh: 13.3; MT1-MMP act inh: 4.3

How did CN1CCS/C1=C/C=C1/SC(=S)N(Cc2ccccc2)C1=O do in these assays?
Tn7 DDE FP: -24.4; ADAM17 inh: 8.1; DDE Tn6 FP inh: 38.0*; ADAM10 inh: 15.6; MT1-MMP act inh: -86.7; Tn6 DDE ctr: -15.4; Tn6 DDE conf: 15.8*

Results for CC(C1CC1)N(Cc1ccccc1)C(=O)NC(=O)c1ccccc1 (configuration not stated) ?
Tn7 DDE FP: -0.4; ADAM17 inh: -2.3; DDE Tn6 FP inh: 17.9*; ADAM10 inh: 0.9; MT1-MMP act inh: 4.5; Tn6 DDE ctr: 0.2; Tn6 DDE conf: 0.8

How did CC1=NN(C(N)=S)C(=O)C1N=Nc1cccc(Cl)c1 (configuration not stated) do in these assays?
Tn7 DDE FP: 1.5; ADAM17 inh: 4.7; DDE Tn6 FP inh: 1.8; ADAM10 inh: 5.0; MT1-MMP act inh: 0.9

How did COCCNC(=O)Cn1c(=O)n(Cc2ccc(C(=O)NCCc3ccc(OC)c(OC)c3)cc2)c(=O)c2ccccc21 do in these assays?
Tn7 DDE FP: 2.9; ADAM17 inh: -4.2; DDE Tn6 FP inh: 16.9*; ADAM10 inh: 0.0; MT1-MMP act inh: -2.9; Tn6 DDE ctr: -1.9; Tn6 DDE conf: -4.5

What do the screens show for `O=C(Nc1cccc(-c2nc3ccccc3[nH]2)c1)c1cccc(NC(=O)c2ccco2)c1`?
Tn7 DDE FP: 9.4; ADAM17 inh: -102.2; DDE Tn6 FP inh: 86.2*; ADAM10 inh: -234.6; MT1-MMP act inh: -0.6; Tn6 DDE ctr: 5.7; Tn6 DDE conf: 30.4*

How did COc1ccc(NC(=O)c2cc3ccccc3cc2OC)cc1OC do in these assays?
Tn7 DDE FP: 0.9; ADAM17 inh: 2.5; DDE Tn6 FP inh: 9.5; ADAM10 inh: 3.6; MT1-MMP act inh: 0.8

What do the screens show for `COc1cccc(-c2c(C(=O)N/N=C/c3ccc(C)s3)nnn2-c2nonc2N)c1`?
Tn7 DDE FP: 7.7; ADAM17 inh: -5.1; DDE Tn6 FP inh: 1.6; ADAM10 inh: 8.2; MT1-MMP act inh: -3.3

What do the screens show for `COc1ccc(Oc2c(Cl)cnn(-c3cc(C)cc(C)c3)c2=O)cc1`?
Tn7 DDE FP: -3.3; ADAM17 inh: 0.7; DDE Tn6 FP inh: 4.9; ADAM10 inh: 0.8

Results for Cc1cc(C)cc(C(=O)OCCCN(C)C2CN(Cc3cn(Cc4ccccc4F)nn3)S(=O)(=O)C2)c1 (configuration not stated) ?
Tn7 DDE FP: 6.0; ADAM17 inh: -4.7; DDE Tn6 FP inh: 7.2; ADAM10 inh: -2.8

What do the screens show for `Fc1ccc(-n2c(=S)[nH]c3cccnc32)cc1`?
Tn7 DDE FP: -6.8; ADAM17 inh: -2.6; DDE Tn6 FP inh: -10.9; ADAM10 inh: -2.9; MT1-MMP act inh: 2.6

What do the screens show for `CCCc1c(C)c2cc(C)ccc2[nH]c1=O`?
Tn7 DDE FP: 1.0; ADAM17 inh: -9.0; DDE Tn6 FP inh: 18.1*; ADAM10 inh: -26.0; MT1-MMP act inh: 6.7; Tn6 DDE ctr: -1.1; Tn6 DDE conf: -5.0

Results for CC(=O)Oc1cccc2c1C(=O)c1c(OC(C)=O)cc(C(=O)O)cc1C2=O ?
Tn7 DDE FP: 7.9; ADAM17 inh: -7.8; DDE Tn6 FP inh: 16.4*; ADAM10 inh: -13.1; MT1-MMP act inh: 0.7; Tn6 DDE ctr: 5.4; Tn6 DDE conf: 1.5

What do the screens show for `COc1ccccc1Oc1ccc(S(=O)(=O)NCc2ccccn2)cc1`?
Tn7 DDE FP: -1.4; ADAM17 inh: 0.2; DDE Tn6 FP inh: 15.3*; ADAM10 inh: -4.6; MT1-MMP act inh: 0.0; Tn6 DDE ctr: 3.5; Tn6 DDE conf: 6.2

Results for Cc1ccc(C(=O)C2C(=O)c3ccccc3C2=O)cc1 ?
Tn7 DDE FP: 5.4; ADAM17 inh: -4.3; DDE Tn6 FP inh: -7.3; ADAM10 inh: 1.3; MT1-MMP act inh: -182.6

How did O=C(O)c1ccccc1Sc1c([N+](=O)[O-])cc(C(F)(F)F)cc1[N+](=O)[O-] do in these assays?
Tn7 DDE FP: 12.1; ADAM17 inh: -1.9; DDE Tn6 FP inh: 34.7*; ADAM10 inh: 0.4; MT1-MMP act inh: 1.9; Tn6 DDE ctr: -0.4; Tn6 DDE conf: -0.3

How did O=C(NCCc1ccccc1F)c1cc2ccccn2n1 do in these assays?
Tn7 DDE FP: -0.5; ADAM17 inh: -1.6; DDE Tn6 FP inh: -0.9; ADAM10 inh: -7.2

What do the screens show for `COc1cccc(NC(=O)CN2C(=O)NC3(CCCCCC3)C2=O)c1`?
Tn7 DDE FP: 4.9; ADAM17 inh: -6.8; DDE Tn6 FP inh: 15.3*; ADAM10 inh: -2.2; MT1-MMP act inh: 4.1; Tn6 DDE ctr: 4.6; Tn6 DDE conf: -1.2
